Published values of several laboratories.
STAT3: Signal transducer and activator of transcription 3 (STAT3, Homo sapiens, UniProt P40763)
SIRT6: NAD-dependent protein deacylase sirtuin-6 (SIRT6, Homo sapiens, UniProt Q8N6T7)
OR5K1 A2T/T15M/Y193C: OR5K1 (Homo sapiens, UniProt Q8NHB7, A2T/T15M/Y193C)
PKM: Pyruvate kinase PKM (PKM, Homo sapiens, UniProt P14618)
HTR7: 5-hydroxytryptamine receptor 7 (HTR7, Homo sapiens, UniProt P34969)

Cc1cc(C)c(S(=O)(=O)N(C)CC(=O)N(Cc2cc(C(C)(C)C)cc(C(C)(C)C)c2)c2ccc(C(=O)O)c(O)c2)c(C)c1
Ki (STAT3; ligand displacement, FP): 19.7 µM

Nc1nc2c(ncn2[C@@H]2O[C@H](COP(=O)(O)OP(=O)(O)O)[C@@H](OP(=O)(O)OP(=O)(O)O)[C@H]2O)c(=O)[nH]1
Kd (icd (Escherichia coli, UniProt P08200); binding, ITC): 132 µM

NC(=O)c1ccc(C(=O)NOCc2ccc(Nc3ccccc3)cc2)cc1
IC50 (SIRT6; enzyme activity, inhibitor, fluorescence): 2.61 µM

O=C(Nc1cc(C2CCCCC2)[nH]n1)c1ccc(Br)cc1
Kd (Cyclin-dependent kinase 2 (CDK2, Homo sapiens, UniProt P24941); binding, ITC): > 100 µM

CCc1ncc(C)nc1CC
EC50 (OR5K1 A2T/T15M/Y193C; cAMP, agonist): 102 µM

CC(C)(C)c1ccc(CONC(=O)c2ccc(C(N)=O)cc2)cc1
IC50 (SIRT6; enzyme activity, inhibitor, fluorescence): 2.79 µM

Cc1ccc2cccc(N3CCN(CCCCOc4ccc5sc(C(C)C)nc5c4)CC3)c2n1
Ki (5-hydroxytryptamine receptor 6 (HTR6, Homo sapiens, UniProt P50406); cell-free assay, radioligand): 2.2 µM

Cc1nccnc1C
EC50 (OR5K1 (Homo sapiens, UniProt Q8NHB7); cAMP, agonist): > 1500 µM

C[C@@H](CO)Nc1cc2c(cc1S(=O)(=O)Nc1ccc(F)c(Cl)c1)CCC(=O)N2
AC50 (PKM; enzyme activity, activator): 0.13 µM

CCc1nccnc1CC
EC50 (OR5K1 A2T/T15M/Y193C; cAMP, agonist): 499 µM

Cc1ccc(NS(=O)(=O)c2cc3c(cc2N[C@H](C)CO)NC(=O)CC3)cc1C
AC50 (PKM; enzyme activity, activator): 0.88 µM

NCCc1ccc(C(=O)NOCc2ccc(C(F)(F)F)cc2)cc1
IC50 (SIRT6; enzyme activity, inhibitor, fluorescence): 2.65 µM

CC(C)[C@@H](CC[C@@H](C)[C@H]1CC[C@H]2[C@@H]3[C@H](O)C[C@H]4C[C@@H](NCCCNCCCCNCCCN)CC[C@]4(C)[C@H]3CC[C@]12C)OS(=O)(=O)O
Ki (Receptor-type tyrosine-protein phosphatase C (PTPRC, Homo sapiens, UniProt P08575); enzyme activity, inhibitor): 18 µM

Cc1ccc(NS(=O)(=O)c2cc3c(cc2N2CCC(N(C)C)C2)NC(=O)CC3)cc1C (stereo not shown)
AC50 (PKM; enzyme activity, activator): > 20 µM

NC(=O)c1ccc(C(=O)NOCc2ccc3nccnc3c2)cc1
IC50 (SIRT6; enzyme activity, inhibitor, fluorescence): 65 µM

Cc1cnc(-c2ccc(-c3ccc(NC(=O)Nc4c(F)cc(F)cc4F)cc3F)c3c2C(=O)NC3)[nH]1
Kd (Mitogen-activated protein kinase kinase kinase kinase 1 (MAP4K1, Homo sapiens, UniProt Q92918); binding, competition with immobilised ligand): 0.0072 µM

CN1CCN(C2=Nc3ccccc3Oc3ccc(Cl)cc32)CC1
Ki (HTR7; ligand displacement, radioligand; cell membranes): 0.258 µM

COc1cccc(CONC(=O)c2ccc(C(N)=O)cc2)c1
IC50 (SIRT6; enzyme activity, inhibitor, fluorescence): 6.49 µM

C[C@H](NC(=O)CNC(=O)[C@@H]1CCCN1C(=O)[C@@H]1CCCN1C(=O)[C@H](C)NC(=O)[C@H](CCC(N)=O)NC(=O)CNC(=O)[C@@H]1CCCN1C(=O)[C@H](Cc1ccc(O)cc1)NC(=O)[C@H](C)NC(=O)CNC(=O)[C@@H]1CCCN1C(=O)[C@@H]1CCCN1C(=O)[C@H](C)NC(=O)[C@H](CCC(N)=O)NC(=O)CNC(=O)[C@@H]1CCCN1C(=O)[C@H](Cc1ccc(OP(=O)(O)O)cc1)NC(=O)[C@H](C)NC(=O)CN)C(=O)O
Kd (STAT3; binding, ITC; pH 7.5): ~40 µM

Cc1ccc(NS(=O)(=O)c2cc3c(cc2NC(C)C)NC(=O)CC3)cc1C
AC50 (PKM; enzyme activity, activator): 0.57 µM

CN(C)CCC=C1c2ccccc2CCc2ccccc21
Ki (HTR7; ligand displacement, radioligand; cell membranes): 0.096 µM

Cc1ccccc1Sc1ccc(CONC(=O)c2ccc(C(N)=O)cc2)cc1C(F)(F)F
IC50 (SIRT6; enzyme activity, inhibitor, fluorescence): 1.77 µM
